Measurements taken from ChEMBL document CHEMBL1147108, “Comparison of disk diffusion and agar dilution methods for erythromycin and ciprofloxacin susceptibility testing of Campylobacter jejuni subsp. jejuni” (2007).
Converted amounts (≈) assume the structure as drawn.

What was measured:
Assay type in all cases: functional
Campylobacter jejuni [1] = assay: Antibacterial activity against susceptible Campylobacter jejuni isolates by disk diffusion test; conditions: for MIC: Campylobacter jejuni
Outline: (§1)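 Isolate suspensions were made in Mueller-Hinton broth to 0.5 McFarland and spread on Mueller-Hinton agar with 5% sheep blood. Disks used were erythromycin 15 μg and ciprofloxacin 5 μg. Plates were held at 37°C for 48 h, and inhibition zone diameters were measured with slipping calipers; 6 mm means no zone.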

Campylobacter jejuni [2] = assay: Antibacterial activity against susceptible Campylobacter jejuni isolates by agar dilution test
Outline: (§2)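 Agar dilution MICs of clinical C. jejuni isolates, run at 37°C following CLSI recommendations; C. jejuni ATCC 33560 served as control strain.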

Campylobacter jejuni [3] = assay: Antimicrobial activity against ciprofloxacin-resistant Campylobacter jejuni isolates by disk diffusion test; outline: as §1
Campylobacter jejuni [4] = assay: Antimicrobial activity against ciprofloxacin-resistant Campylobacter jejuni isolate by agar dilution test; outline: as §2
Campylobacter jejuni [5] = assay: Antibacterial activity against erythromycin-resistant Campylobacter jejuni isolates by disk diffusion test; outline: as §1
Campylobacter jejuni [6] = assay: Antibacterial activity against erythromycin-resistant Campylobacter jejuni isolates by agar dilution test; outline: as §2

Compound	inhibition zone (IZ) (Campylobacter jejuni [1]) [mm]	MIC (Campylobacter jejuni [1]) [µg/mL]	MIC (Campylobacter jejuni [2]) [µg/mL]	inhibition zone (IZ) (Campylobacter jejuni [3]) [mm]	MIC (Campylobacter jejuni [3]; Campylobacter jejuni) [µg/mL]	MIC (Campylobacter jejuni [4]) [µg/mL]	inhibition zone (IZ) (Campylobacter jejuni [5]) [mm]	MIC (Campylobacter jejuni [5]; Campylobacter jejuni) [µg/mL]	MIC (Campylobacter jejuni [6]) [µg/mL]
O=C(O)c1cn(C2CC2)c2cc(N3CCNCC3)c(F)cc2c1=O [CIPROFLOXACIN]	21	0.06 (≈ 0.181 µM)	0.06 (≈ 0.181 µM)	6	4 (≈ 12.1 µM)	4 (≈ 12.1 µM)			
CC[C@H]1OC(=O)[C@H](C)[C@@H](O[C@H]2C[C@@](C)(OC)[C@@H](O)[C@H](C)O2)[C@H](C)[C@@H](O[C@@H]2O[C@H](C)C[C@H](N(C)C)[C@H]2O)[C@](C)(O)C[C@@H](C)C(=O)[C@H](C)[C@@H](O)[C@]1(C)O [ERYTHROMYCIN]	17.5	0.06 (≈ 0.0818 µM)	0.06 (≈ 0.0818 µM)				6	≥ 256	≥ 256
